Here are results for nine compounds from article PMC12392337 (Archives of toxicology, 2022).

Read-outs that look alike come from different tables or passages of the source. Some results are limits rather than exact numbers.

For data set [1], the system named is Salmonella typhimurium expressing human CYP2A6. The conditions noted are these: cited from earlier work.
Data set [2] deals with bacteria. The conditions noted are these: cited from earlier work.
Data set [3] concerns TK6 cells expressing CYP3A4. The data set can be described thus: In vitro micronucleus assay. In kind it is cell-based, human. The conditions noted are these: without S9; positive control lasiocarpine at 0.5 μM.
The subject of data set [4] is CYP2A6-expressing TK6 cells. In words: Relative cytotoxicity. It counts as cell-based, human. The conditions noted are these: for cytotoxicity at the highest concentration tested: 24 h, data not shown.
In data set [5] the test system is TK6 cells expressing CYP1A1. In words: In vitro micronucleus assay. The conditions noted are these: without S9; positive control B(a)P at 1 μM. It counts as cell-based, human.
For data set [6], the system named is CYP2A6-expressing TK6 cells. The data set can be described thus: In vitro micronucleus assay. In kind it is cell-based, human. The conditions noted are these: for %MN response (in words): NDIPA and NDBA at concentrations up to 1 mM; for BMD50 for MN frequency: Bayesian benchmark dose modeling, model-averaged, CES 0.5, 24-h treatment; for genotoxic potency relative to NMPA (BMD50 estimates, both endpoints): MN and γH2A.X BMD50 in CYP2A6-expressing TK6 cells, fold weaker than NMPA.

Data set [7] relates to CYP2A6-expressing TK6 cells. The data set can be described thus: Cell cycle analysis. It counts as cell-based, human. The conditions noted are these: 24 h; for percentage of cells in G2/M phase: vehicle controls 21.6%.
The test system of data set [8] is TK6 cells transduced with CYP2A6, 1A1, 2E1, and 3A4. In words: NDBA level in cell culture medium by UPLC-MS/MS. The conditions noted are these: 12.5 μM, 24 h; CYP2A6, 1A1, 2E1, and 3A4 expressed in TK6 cells. In kind it is in vitro ADME, human. The essentials: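 Cells were incubated 24 h with 12.5 μM test compound; wild-type cells in medium with rat or hamster S9 served as a metabolism reference. Medium was protein-precipitated with acetonitrile, centrifuged 12,000 × g for 5 min and run on C18 UPLC at 40 °C with a water/acetonitrile gradient (0.1% formic acid). Detection was ESI+ MRM at m/z 159.1 > 57.3 (LOD 6.8 nM), expressed relative to wild-type-cell medium (100%).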

For data set [9], the system named is TK6 cells. In words: NDBA distribution between medium and cell lysate by UPLC-MS/MS. It counts as in vitro ADME, human. The conditions noted are these: Supplementary Fig. 2.
Data set [10] deals with human HepG2 cells overexpressing CYP2A6. The data set can be described thus: MN assay in HepG2 cells. In kind it is cell-based. The conditions noted are these: Supplementary Fig. 1.
Data set [11] concerns CYP2A6-expressing TK6 cells. The data set can be described thus: MultiFlow DNA damage assay, γH2A.X formation. The conditions noted are these: for BMD50 for γH2A.X induction: Bayesian benchmark dose modeling, model-averaged, CES 0.5, 24-h treatment. It counts as cell-based, human.
Data set [12] deals with CYP2A6-expressing TK6 cells. In words: MultiFlow DNA damage assay, nuclear P53. It counts as cell-based, human. The conditions noted are these: 24 h; for nuclear P53 response (in words): concentrations studied; for increase in nuclear P53 vs vehicle control: 100 μM.
Data set [13] concerns TK6 cells expressing CYP2E1. The data set can be described thus: In vitro micronucleus assay. The conditions noted are these: without S9; positive control NDMA at 10 μM. It counts as cell-based, human.
The test system of data set [14] is TK6 cells expressing CYP2A6. The data set can be described thus: TK and HPRT gene mutation test. The conditions noted are these: Supplementary Table 1. It counts as cell-based, human.
Data set [15] concerns rats. The conditions noted are these: cited from earlier work.
For data set [16] the following is noted: 20 °C; no reference given; cited from earlier work.
Data set [17] concerns Chinese hamster V79 cells. The conditions noted are these: exogenous microsomal activation system; ref Kuroki et al. 1977; cited from earlier work.
Data set [18] concerns wild-type TK6 cells. In words: MultiFlow DNA damage assay, γH2A.X formation. It counts as cell-based, human. The conditions noted are these: positive control at 25 and 50 ng/ml.

For the compound `CCCCN(CCCC)N=O` [NDBA, N-nitrosodibutylamine], the “mutagenicity in the Ames test with metabolic activation by CYP2A6 or CYP1A1” value in [1] (ref Fujita and Kamataki 2001) is on record as “mutagenic”. For the same compound, the Ames test result in data set [2] (ref Bonfanti et al. 1990) is on record as “positive”. Moreover, the Ames test result in data set [2] (with metabolic activation by rodent S9, ref Inami et al. 2009) was “positive”. Further, in [3], the “MN formation (in words)” value is on record as “no effect”. In addition, the relative nuclei count in [4] (1 mM, CYP2A6-expressing TK6 cells) is recorded as 50%. Moreover, the “MN formation (in words)” value in data set [5] was “no effect”. The “%MN response (in words)” value in [6] (24 h) was “did not cause any significant increase”. Moreover, in data set [6], the “BMD50 for MN frequency” value was “could not be estimated”. Moreover, in [7] (1 mM), the “G2/M phase cell cycle arrest (in words)” value is “did not cause G2/M phase cell cycle arrest”, the “percentage of cells in G2/M phase (in words)” value is given as “decreased” and the “percentage of cells in the sub-G1 phase (in words)” value is “significantly increased”. In data set [8], the “metabolism of NDBA (amount in medium vs wild-type TK6 cells)” value is on record as “did not efficiently metabolize NDBA”. In addition, in [9], the “NDBA in the cell culture medium (in words)” value is given as “most of the NDBA remains in the cell culture medium” and the “amount of NDBA in the cell lysate (in words)” value is on record as “only a very limited amount of NDBA is found in the cell lysate”. Further, in data set [10], the “%MN frequencies (in words)” value was “did not increase %MN frequencies”. For the same compound, the “BMD50 for γH2A.X induction” value in data set [11] is recorded as “could not be estimated”. In addition, in data set [12], the “nuclear P53 response (in words)” value was “did not cause an increase”. Further, the “MN formation (in words)” value in [13] is recorded as “no effect”. The “TK or HPRT gene mutations (in words)” value in data set [14] is recorded as “did not induce TK or HPRT gene mutations”.
Take `CCN(CC)N=O` [NDEA, N-nitrosodiethylamine]: the Ames test result in data set [2] (ref Aiub et al. 2003) is given as “positive”. The “cytotoxicity at the highest concentration tested” value in data set [4] (CYP2A6-expressing TK6 cells) is 15–30%. The “increase in %MN” value in data set [6] (100 μM, 24 h) amounted to 2.6 fold. Further, the “%MN response (in words)” value in data set [6] (24 h) is recorded as “concentration-dependent increases”. Moreover, in [6], the “genotoxic potency relative to NMPA (BMD50 estimates, both endpoints)” value (from here on “genotoxic potency relative to NMPA”) was “more than tenfold less genotoxic”. For the same compound, in data set [7] (100 μM), the “percentage of cells in G2/M phase” value amounted to 25.1%. In data set [7], the “G2/M phase cell cycle arrest (in words)” value is reported as “resulted in G2/M phase cell cycle arrest” and the “percentage of cells in S phase (in words)” value is recorded as “concurrent decrease”. Moreover, the “γH2A.X increase over control” value in data set [11] (6.25 μM (lowest concentration tested), 24 h) is listed as 1.5 fold. Also, the “γH2A.X fluorescence signal increase over the controls” value in [11] (100 μM, 24 h) was found to be 2.7 fold. Further, in [12], the “increase in nuclear P53 vs vehicle control” value is 1.7 fold, the “lowest observed adverse effect level (LOAEL) for nuclear P53 increase” value is 25 µM and the “nuclear P53 response (in words)” value was “concentration-dependent increases”.
With `CC(C)N(N=O)C(C)C` [NDIPA, N-nitrosodiisopropylamine], the cytotoxicity entry in data set [4] (concentrations up to 1 mM, cell line not given) is “not cytotoxic”. The “%MN response (in words)” value in data set [6] (24 h) was “did not cause any significant increase”. Also, the “BMD50 for MN frequency” value in [6] was “could not be estimated”. For the same compound, the “mean tumor induction period” value in data set [15] (25 mg/kg dosing group, ref Lijinsky and Taylor 1979) was 770 days; in data set [15] (50 mg/kg dosing group, ref Lijinsky and Taylor 1979) it was 430 days. The carcinogenicity result in data set [15] (Sprague–Dawley rats, ref Lijinsky and Taylor 1979) was “weak carcinogen”. Also, the “BMD50 for γH2A.X induction” value in [11] is recorded as “could not be estimated”. Moreover, the “nuclear P53 response (in words)” value in data set [12] is on record as “did not cause an increase”.
Turning to `CN(C)N=O` [NDMA, N-nitrosodimethylamine, reference compound], the Ames test result in data set [2] (ref Aiub et al. 2003) is given as “positive”. Besides, the vapor pressure in [16] is recorded as over 1 mm Hg. Further, in [13], the “MN formation (in words)” value is on record as “significant increases in MN formation”.
Regarding `CCN(N=O)C(C)C` [NEIPA, N-nitrosoethylisopropylamine], the “cytotoxicity at the highest concentration tested” value in data set [4] (CYP2A6-expressing TK6 cells) was 15–30%. For the same compound, the “increase in %MN” value in data set [6] (100 μM, 24 h) is listed as 3.6 fold. For the same compound, in data set [6] (24 h), the “%MN response (in words)” value is on record as “concentration-dependent increases”. Moreover, in data set [6], the “genotoxic potency relative to NMPA” value is given as “more than tenfold less genotoxic”. Also, in data set [7] (100 μM), the “percentage of cells in G2/M phase” value was found to be 27.0%. Besides, in [7], the “G2/M phase cell cycle arrest (in words)” value is listed as “resulted in G2/M phase cell cycle arrest” and the “percentage of cells in S phase (in words)” value was “concurrent decrease”. Further, the “γH2A.X response (in words)” value in [11] (24 h treatment with nitrosamine) is reported as “concentration-dependent increase”. For the same compound, in data set [12], the “increase in nuclear P53 vs vehicle control” value came out at 1.5 fold, the “lowest observed adverse effect level (LOAEL) for nuclear P53 increase” value was 12.5 µM and the “nuclear P53 response (in words)” value is listed as “concentration-dependent increases”.
Take `CN(CCCC(=O)O)N=O` [NMBA, N-nitroso-N-methyl-4-aminobutanoic acid]: in data set [4] (CYP2A6-expressing TK6 cells), the “cytotoxicity at the highest concentration tested” value was 15–30%. For the same compound, in [6] (24 h), the “%MN response (in words)” value is listed as “concentration-dependent increases”. In addition, the “genotoxic potency relative to NMPA” value in [6] is “more than 100 fold”. In addition, in [7] (400 μM), the “percentage of cells in G2/M phase” value is listed as 24.3%. In data set [7], the “G2/M phase cell cycle arrest (in words)” value is “resulted in G2/M phase cell cycle arrest” and the “percentage of cells in S phase (in words)” value is on record as “concurrent decrease”. Besides, the carcinogenicity result in data set [15] (rats, large doses in drinking water, ref Lijinsky et al. 1983) was “caused only bladder cancer”. Also, the “concentration producing increased γH2A.X signals” value in data set [11] (24 h, increased signals only above this concentration) is “above 100 μM”. Further, the “nuclear P53 response (in words)” value in [12] is reported as “did not cause an increase”.
`CN(N=O)c1ccccc1` [NMPA, N-nitrosomethylphenylamine]: in data set [1] (ref Kushida et al. 2000), the “mutagenicity in Salmonella typhimurium expressing human CYP2A6” value is on record as “mutagenic”. In addition, in data set [2] (ref Koepke et al. 1990), the “mutagenicity in a standard Ames test” value is “not mutagenic”. In addition, in data set [17], the “mutagenicity in V79 cells” value was “not mutagenic”. For the same compound, the “cytotoxicity at the highest concentration tested” value in data set [4] (CYP2A6-expressing TK6 cells) is recorded as 15–30%. The “increase in %MN” value in data set [6] (2.5 μM, 24 h) is given as 2.0 fold. For the same compound, the “%MN in treated cells relative to controls” value in data set [6] (10 μM (highest concentration tested), 24 h) was 2.8 fold. Further, in [6] (24 h), the “%MN response (in words)” value is reported as “concentration-dependent increases”. For the same compound, the “BMD50 for MN frequency” value in data set [6] stood at 2.2 µM. Moreover, in data set [7] (10 μM), the “percentage of cells in G2/M phase” value is reported as 32.9%. For the same compound, in data set [7], the “G2/M phase cell cycle arrest (in words)” value was “resulted in G2/M phase cell cycle arrest” and the “percentage of cells in S phase (in words)” value is recorded as “concurrent decrease”. In addition, in data set [16], the vapor pressure is over 1 mm Hg. Also, the carcinogenicity result in data set [15] (rats, ref Kroeger-Koepke et al. 1983) is “potent esophageal carcinogen”. In data set [11] (0.625 μM, 24 h), the “γH2A.X increase over control” value came out at 1.3 fold. In addition, the “BMD50 for γH2A.X induction” value in data set [11] came out at 1.1 µM. In data set [12], the “lowest observed adverse effect level (LOAEL) for nuclear P53 increase” value is 1.25 µM and the “nuclear P53 response (in words)” value is on record as “concentration-dependent increases”.
As to `C/C=C(/C)C(=O)O[C@H]1CCN2CC=C(COC(=O)[C@@](O)([C@H](C)OC)C(C)(C)O)[C@H]12` [lasiocarpine, Lasiocarpine, reference compound], the “MN formation (in words)” value in data set [3] is on record as “significant increases in MN formation”.
Regarding `CO[C@@]12[C@H](COC(N)=O)C3=C(C(=O)C(C)=C(N)C3=O)N1C[C@@H]1N[C@@H]12` [mitomycin C, reference compound], the “γH2A.X response (in words)” value is recorded as “robust increase” in [18]; “robust increase” in data set [11] (positive control at 25 and 50 ng/ml).
